For 5 molecules, Time, Activity and Stability results are on record in ChEMBL document CHEMBL3228003, “Synthesis of angiotensin II analogues by incorporating beta-homotyrosine or beta-homoisoleucine residues” (J Med Chem, 1979).

The species entered for data set [1] is Rattus norvegicus. Description: Effect on pressor activity in vagotomized and ganglion-blocked rat assessed as duration of action. It counts as functional. A digest of the protocol:
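Single-injection pressor test in vagotomized, ganglion-blocked rats. Duration of action runs from peptide injection until blood pressure returns to control values.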

For data set [2], the species on record is Rattus norvegicus. Description: Effect on pressor activity in vagotomized and ganglion-blocked rat relative to angiotensin 2. It counts as functional. In a few lines: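 Pressor response was measured in vagotomized, ganglion-blocked rats by the single-injection procedure. Activity is expressed as a percentage of the pressor activity of angiotensin II, with n injections per value.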

For data set [3], the species on record is Rattus norvegicus. Description: Effect on pressor activity in vagotomized and ganglion-blocked rat assessed as duration of action relative to angiotensin 2. It counts as functional. In a few lines: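 Vagotomized, ganglion-blocked rats received single injections. Duration of action, timed from injection until blood pressure returns to control levels, is compared against an equipressor dose of angiotensin II given by the same procedure.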

Data set [4] is described as follows: Stability of the compound assessed as microsomal leucine aminopeptidase (unknown origin)-mediated liberation of sarcosine, arginine and valine after 2 hrs by TLC analysis. It counts as ADME, Homo sapiens. A digest of the protocol: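 Peptide (2 mg) in 0.4 mL of 0.5 mol Tris, pH 8.5, plus 0.1 mL of 0.025 mol MnCl2, was incubated at 37 °C with 0.2 mg of microsomal leucine aminopeptidase (25 units/1.83 mg). Acetic acid was added and the mixture lyophilized. Liberated amino acids were detected by TLC and amino acid analysis.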

The nature of data set [5]: Stability of the compound assessed as beef pancreas alpha-chymotrypsin-mediated drug degradation up to 3 hrs by TLC analysis. It counts as ADME, Bos taurus. The following applies: cattle, isolated protein. A digest of the protocol: (§1)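 Peptide (5 mg) in 0.5 mL of 0.1 mol ammonium acetate buffer, pH 7.5, was incubated at 37 °C with 0.4 mg of thrice-crystallized bovine pancreatic α-chymotrypsin suspended in buffer. The reaction was stopped with acetic acid, the mixture lyophilized, and fragments checked by TLC on cellulose in suitable solvents.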

The nature of data set [6]: Stability of the compound assessed as microsomal leucine aminopeptidase (unknown origin)-mediated liberation of aspartic acid from position 1 after 5 mins by TLC analysis.
Data set [7] in a line: Stability of the compound assessed as beef pancreas alpha-chymotrypsin-mediated drug degradation into 2 tetrapeptides after 15 to 20 mins by TLC analysis. The following applies: cattle, isolated protein. It is filed as ADME, Bos taurus. In a few lines:
as §1

Structures are written as SMILES.

For `CC[C@H](C)[C@@H](CC(=O)N[C@@H](Cc1cnc[nH]1)C(=O)N1CCC[C@H]1C(=O)N[C@@H](Cc1ccccc1)C(=O)O)NC(=O)[C@H](Cc1ccc(O)cc1)NC(=O)[C@@H](NC(=O)[C@H](CCCNC(=N)N)NC(=O)CNC)C(C)C`, the figures for the Time in the data set filed under Rattus norvegicus [1] and in the data set filed under Rattus norvegicus [3] were 4.7 min and 5.3 min, respectively. In the data set filed under Rattus norvegicus [2], this molecule had an Activity of 29.2%. The Stability result in data set [4] and in data set [5] was “Stable” throughout.

Take `CC[C@H](C)[C@H](NC(=O)C[C@H](Cc1ccc(O)cc1)NC(=O)[C@@H](NC(=O)[C@H](CCCNC(=N)N)NC(=O)CNC)C(C)C)C(=O)N[C@@H](Cc1cnc[nH]1)C(=O)N1CCC[C@H]1C(=O)N[C@@H](Cc1ccccc1)C(=O)O`: the results for the Time in the data set listed under Rattus norvegicus [1] and in the data set listed under Rattus norvegicus [3] were 5.5 min and 5.2 min, respectively. In addition, the Activity in the data set filed under Rattus norvegicus [2] is reported as 1.98%. The Stability entry in data set [4] and in data set [5] was “Stable” throughout.

`CC[C@H](C)[C@H](NC(=O)[C@H](Cc1ccc(O)cc1)NC(=O)[C@@H](NC(=O)[C@H](CCCNC(=N)N)NC(=O)CNC)C(C)C)C(=O)N[C@@H](Cc1cnc[nH]1)C(=O)N1CCC[C@H]1C(=O)N[C@@H](Cc1ccccc1)C(=O)O`: in data set [4], the Stability entry is given as “Stable”.

Consider `CC[C@H](C)[C@@H](CC(=O)N[C@@H](Cc1cnc[nH]1)C(=O)N1CCC[C@H]1C(=O)N[C@@H](Cc1ccccc1)C(=O)O)NC(=O)[C@H](Cc1ccc(O)cc1)NC(=O)[C@@H](NC(=O)[C@H](CCCNC(=N)N)NC(=O)[C@@H](N)CC(=O)O)C(C)C`, for which the Time in the data set filed under Rattus norvegicus [1] is on record as 6.7 min; in the data set listed under Rattus norvegicus [3], 6.3 min. Further, in the data set listed under Rattus norvegicus [2], the Activity came to 2.82%. In addition, the results for the Stability result in data set [5] and in data set [6] were “Stable” and “Unstable”, respectively.

Take `CC[C@H](C)[C@H](NC(=O)[C@H](Cc1ccc(O)cc1)NC(=O)[C@@H](NC(=O)[C@H](CCCNC(=N)N)NC(=O)[C@@H](N)CC(=O)O)C(C)C)C(=O)N[C@@H](Cc1cnc[nH]1)C(=O)N1CCC[C@H]1C(=O)N[C@@H](Cc1ccccc1)C(=O)O` [ANGIOTENSIN II]: the Stability entry in data set [7] and in data set [6] was “Unstable” throughout.
